This is an account of results in ChEMBL document CHEMBL1122376, “Pyrazolo[3,4-d]pyrimidine ribonucleosides as anticoccidials. 3. Synthesis and activity of some nucleosides of 4-[(arylalkenyl)thio]pyrazolo[3,4-d]pyrimidines” (1983).

What all share (type): functional
Experiment [1] relates to Eimeria tenella. The experiment in a line: In vitro inhibitory activity against Eimeria tenella in embryonic chick liver cells. The procedure, abridged:
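E. tenella, Weybridge strain, grown in vitro in embryonic chick liver cells.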

Experiment [2] concerns Eimeria tenella. In words: In vivo anti-coccidial activity expressed as number of the chicks cleared of Eimeria tenella lesions out of a group of five, at 200 ppm in the diet;one chick out of a group of 5 died and contained lesions due to the parasite.
The test system of experiment [3] is Eimeria tenella. In words: In vivo anti-coccidial activity expressed as number of the chicks cleared of Eimeria tenella lesions out of a group of five, at 50 ppm in the diet. The procedure, abridged: (§1)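 Week-old chicks, given compound in the diet. E. tenella (Weybridge strain) infection given together with E. acervulina (Ongar strain).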
The test system of experiment [4] is Eimeria tenella. In words: In vivo anti-coccidial activity expressed as number of the chicks cleared of Eimeria tenella lesions out of a group of five, at 25 ppm in the diet. The procedure, abridged: as §1
Experiment [5] concerns Eimeria tenella. The experiment in a line: In vivo anti-coccidial activity expressed as number of the chicks cleared of Eimeria tenella lesions out of a group of five, at 100 ppm in the diet. The method in brief: as §1
The subject of experiment [6] is Eimeria tenella. In words: In vivo anti-coccidial activity expressed as number of the chicks cleared of Eimeria tenella lesions out of a group of five, at 200 ppm in the diet. The procedure, abridged: as §1
For experiment [7], the system named is Eimeria tenella. In words: In vivo anti-coccidial activity expressed as number of the chicks cleared of Eimeria tenella lesions out of a group of five, at 300 ppm in the diet. The procedure, abridged:
as §1

The test system of experiment [8] is Eimeria tenella. The experiment in a line: In vivo anti-coccidial activity expressed as number of the chicks cleared of Eimeria tenella lesions out of a group of five, at 200 ppm in the diet;one chick out of 5 died and contained lesions due to the parasite.
The test system of experiment [9] is Eimeria tenella. In words: In vivo anti-coccidial activity expressed as number of the chicks cleared of Eimeria tenella lesions out of a group of five, at 25 ppm in the diet;At 12.5 p.p.m. no chicks were cleared. The procedure, abridged:
as §1

Experiment [10] concerns Eimeria tenella. The experiment in a line: In vivo anti-coccidial activity expressed as number of the chicks cleared of Eimeria tenella lesions out of a group of five, at 400 ppm in the diet. The procedure, abridged: as §1
The subject of experiment [11] is Eimeria tenella. In words: In vivo anti-coccidial activity expressed as number of the chicks cleared of Eimeria tenella lesions out of a group of five, at 12.5 ppm in the diet. The procedure, abridged:
as §1

Experiment [12] concerns Eimeria tenella. In words: In vivo anti-coccidial activity expressed as number of the chicks cleared of Eimeria tenella lesions out of a group of five, at 25 ppm in the diet;At 12.5 ppm, no chicks were cleared. The procedure, abridged: as §1

≈ marks a conversion by molar mass, not a printed value.

`Cc1ccc(/C=C/CSc2ncnc3c2cnn3C2O[C@H](CO)[C@@H](O)[C@H]2O)cc1` (stereo partly drawn) had an MIC in [1] of 5 µg/mL (≈ 12.1 µM). The molecule also yielded an Activity in [2] of 0.
In the case of `OC[C@H]1OC(n2ncc3c(SC/C=C/c4cccc(Br)c4)ncnc32)[C@H](O)[C@@H]1O` (stereo partly drawn), the Activity in experiment [3] worked out at 4; in experiment [4], 1; in experiment [5] it was 5; in experiment [6], 5. In addition, the lowest concentration to inhibit growth in experiment [1] (MIC) was 5 µg/mL (≈ 10.4 µM).
`CC(=O)OC[C@H]1O[C@@H](n2ncc3c(SC/C=C/c4ccccc4)ncnc32)[C@H](OC(C)=O)[C@@H]1OC(C)=O`: the Activity in [3] was 5; in experiment [4], 1; in experiment [6], 5. In experiment [1], the MIC was 1.25 µg/mL (≈ 2.37 µM).
Molecule `COc1ccccc1/C=C/CSc1ncnc2c1cnn2C1O[C@H](CO)[C@@H](O)[C@H]1O` (stereo partly drawn) came in with an Activity in experiment [7] of 1. The lowest concentration to inhibit growth in [1] (MIC) was 1.25 µg/mL (≈ 2.9 µM).
As to `OC[C@H]1OC(n2ncc3c(SCC#Cc4ccccc4)ncnc32)[C@H](O)[C@@H]1O` (stereo partly drawn), the Activity came out at 0 in experiment [3], 1 in experiment [4], 2 in experiment [5] and 5 in experiment [6]. This molecule also showed an MIC in [1] of 0.019 µg/mL (≈ 0.0477 µM).
In the case of `OC[C@H]1OC(n2ncc3c(SC/C=C/c4ccc(Cl)c(Cl)c4)ncnc32)[C@H](O)[C@@H]1O` (stereo partly drawn), the lowest concentration to inhibit growth in [1] (MIC) was 0.31 µg/mL (≈ 0.66 µM). For the same molecule, the Activity in experiment [6] came to 2.
The matching figures for `OC[C@H]1OC(n2ncc3c(SC/C=C/c4ccc(Cl)cc4Cl)ncnc32)[C@H](O)[C@@H]1O` (stereo partly drawn): 1.25 µg/mL (≈ 2.66 µM) and 2.
With `C=CCSc1ncnc2c1cnn2C1O[C@H](CO)[C@@H](O)[C@H]1O` (stereo partly drawn), the Activity in [3] was 2; in [4], 1; in [5], 5; in experiment [6], 5. The molecule also registered an MIC in experiment [1] of 0.019 µg/mL (≈ 0.0586 µM).
On to `OC[C@H]1OC(n2ncc3c(SC/C=C/C=C/c4ccccc4)ncnc32)[C@H](O)[C@@H]1O` (stereo partly drawn), for which the Activity came out at 5 in experiment [3], 1 in experiment [4] and 5 in [6]. For the same molecule, in experiment [1], the MIC stood at 0.019 µg/mL (≈ 0.0445 µM).
`COc1ccc(/C=C/CSc2ncnc3c2cnn3C2O[C@H](CO)[C@@H](O)[C@H]2O)cc1` (stereo partly drawn) gave an Activity in [7] of 2. In addition, in experiment [1], inhibition of growth (MIC) required 1.25 µg/mL (≈ 2.9 µM).
In [1], `OC[C@H]1OC(n2ncc3c(SC/C=C/c4cccc(C(F)(F)F)c4)ncnc32)[C@H](O)[C@@H]1O` (stereo partly drawn) displayed an MIC of 5 µg/mL (≈ 10.7 µM). In experiment [8], the Activity worked out at 1.
On to `OC[C@H]1OC(n2ncc3c(SC/C=C/c4ccccc4)ncnc32)[C@H](O)[C@@H]1O` (stereo partly drawn), for which the Activity in [3], in [5], in experiment [9] and in experiment [6] was 5 in each case. Inhibition of growth in [1] (MIC) required 0.078 µg/mL (≈ 0.195 µM).
For `C/C=C/CSc1ncnc2c1cnn2C1O[C@H](CO)[C@@H](O)[C@H]1O` (stereo partly drawn), the Activity is 0 in [3], 0 in experiment [4], 4 in [5] and 5 in experiment [6]. In addition, the MIC in [1] is 0.019 µg/mL (≈ 0.0561 µM).
In turn, `OC[C@H]1OC(n2ncc3c(S)ncnc32)[C@H](O)[C@@H]1O` (stereo partly drawn) registered an MIC in experiment [1] of 0.31 µg/mL (≈ 1.09 µM). The molecule further returned an Activity in experiment [6] of 2.
In the case of `COc1cc(/C=C/CSc2ncnc3c2cnn3C2O[C@H](CO)[C@@H](O)[C@H]2O)cc(OC)c1OC` (stereo partly drawn), the Activity came to 5 in experiment [10], 2 in experiment [5] and 5 in experiment [6]. In experiment [1], this molecule registered an MIC of 0.31 µg/mL (≈ 0.632 µM).
For `OC[C@H]1OC(n2ncc3c(SC/C=C/c4cccc(O)c4)ncnc32)[C@H](O)[C@@H]1O` (stereo partly drawn), in [10], the Activity is recorded as 0. In experiment [1], this molecule displayed an MIC of 20 µg/mL (≈ 48 µM).
With `O=P(O)(O)OC[C@H]1OC(n2ncc3c(SC/C=C/c4ccccc4)ncnc32)[C@H](O)[C@@H]1O` (stereo partly drawn), the Activity in [3] stood at 5; in experiment [4], 5; in experiment [5], 5; in experiment [11] it was 0; in [6], 5. Further, in [1], the minimum inhibitory concentration (MIC) came to 0.012 µg/mL (≈ 0.025 µM).
As for `OC[C@H]1OC(n2ncc3c(SC/C=C\c4ccccc4)ncnc32)[C@H](O)[C@@H]1O` (stereo partly drawn), the Activity in experiment [3], in [5] and in [12] was 0 each time. The molecule further gave an MIC in experiment [1] above 20 µg/mL.
`OC[C@H]1OC(n2ncc3c(SC/C=C/c4ccc(Cl)cc4)ncnc32)[C@H](O)[C@@H]1O` (stereo partly drawn): the Activity in experiment [3] was found to be 0; in experiment [4], 0; in experiment [5], 5; in [6], 5. This molecule gave an MIC in experiment [1] of 0.31 µg/mL (≈ 0.713 µM).
As to `OC[C@H]1OC(n2ncc3c(SC/C=C/c4ccc(OCc5ccccc5)cc4)ncnc32)[C@H](O)[C@@H]1O` (stereo partly drawn), the Activity is given as 0 in experiment [3], 1 in [4], 2 in experiment [5] and 5 in experiment [6]. Also, the MIC in experiment [1] was 1.25 µg/mL (≈ 2.47 µM).

As a reminder, the MIC is the least concentration at which growth counts as inhibited. Low readings indicate greater potency, high ones weaker potency.
